SENP1 FRET inh: human SENP1 catalytic domain inhibitors, primary screen, biochemical, FRET, uHTS | Sentrin-specific protease 1 (Homo sapiens), Q9P0U3 | recombinant SENP1 catalytic domain, CyPet-SUMO1-YPet FRET cleavage | inhibition, % at 10 µM | 360,000 tested, 0.21% active | AID 624204, 2012;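 active = inhibition at least 30% at 10 µM, raw YFP signal under a set limit, fluorescence ratio 0.5 to 1.5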
Target sequence (Q9P0U3 419-644 limits assumed): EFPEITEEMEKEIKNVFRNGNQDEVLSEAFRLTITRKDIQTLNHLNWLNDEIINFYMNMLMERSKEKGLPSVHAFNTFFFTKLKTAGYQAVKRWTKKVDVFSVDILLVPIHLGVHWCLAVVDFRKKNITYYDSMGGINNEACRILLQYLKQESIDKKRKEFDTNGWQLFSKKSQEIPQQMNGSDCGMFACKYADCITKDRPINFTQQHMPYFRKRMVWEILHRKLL
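Material – human SENP1 catalytic domain · Input – SENP1 enzyme, 20 pM final · Compound dosing – single concentration of 10 µM compound, 0.5% DMSO final · Timing – enzyme reaction for 50 min at room temperature, dark · Measured by – FRET fluorescence in CFP and YFP emission channels · Control set – no-enzyme wells low, DMSO-plus-enzyme wells high control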
HDAC3 inhib: HDAC3 deacetylase inhibitors, primary screen, biochemical, fluorescence, cell-free homogeneous; inhibition, % at 8.3 µM; 320,000 tested, 0.15% active; AID 2718, 2010; Histone deacetylase 3 (Homo sapiens), O15379; recombinant HDAC3, fluorogenic peptide/trypsin coupled; in the data active = inhibition above about 26%, passing the limit was not always enough
Fh CTSL1 inh: Fasciola hepatica cathepsin L1 inhibitors, primary screen, counter-screen for PFM18AAP inhibitor project, biochemical, QFRET, fluorogenic peptide substrate | recombinant F. hepatica cathepsin L1, Z-Leu-Arg-MCA fluorescence | inhibition, % at 5.96 µM | 300,000 tested, 0.49% active | AID 1906, 2009;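 active = inhibition above the mean of all tested compounds plus 3 SD, set per screening campaign, cut at about 17% in these data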
GAA850 FXN act: FXN promoter activators, primary screen, cell-based, luciferase luminescence, HEK293 lucGAA850; HEK293 lucGAA850 FXN promoter luciferase reporter, 24 h; percent of 10 µM SAHA response; activation, % at 6 µM; 360,000 tested, 0.56% active;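 active = activation above the average of all compounds screened plus 3 SD, cutoff fixed separately per campaign, cut at about 7.5% in these data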
AHR activator: AHR activators, primary screen, cell-based, luminescence, luciferase reporter, human. Aryl hydrocarbon receptor (Homo sapiens), P35869. AHR-responsive luciferase reporter cells. activation, % at 5 µM. 320,000 tested, 2.5% active; in the data active = activation above about 47%
PfM18AAP inh: PfM18AAP inhibitors, malaria aminopeptidase, primary screen, biochemical, QFRET, recombinant enzyme | M18 aspartyl aminopeptidase (Plasmodium falciparum 3D7) | H-Glu-NHMec fluorogenic cleavage | inhibition, % at 7.35 µM | 290,000 tested, 1.2% active | AID 1822, 2009;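 active = inhibition above the campaign mean inhibition over all tested compounds plus 3 SD, cut at about 28% in these data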
AHR act confirm: AHR activators, confirmation, cell-based, luminescence, luciferase reporter, human | human cells, AHR-responsive luciferase reporter | 2,300 tested, 87% active | shares compounds with AHR activator | activation, % at 9 µM; in the data active = activation above about 49%;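 also: HepG2 hepatoma cells carrying a DRE-driven firefly luciferase reporter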
PXR act counter: human PXR activators, counter-screen for AHR activator project, cell-based, luciferase luminescence; shares compounds with AHR activator; cell-based PXR reporter; activation, % at 11.6 µM; 2,300 tested, 88% active; AID 434939, 2010; in the data active = activation above about 11%;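 also: human hepatoma DPX-2 cells expressing full-length human PXR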
Large screens that a line does not name were inactive (follow-up assays come after a bar, where shown). Only some compounds are listed: those with a hit (about 4.2% of all), similar ones and a draw of the others.

COc1cccc(-c2noc(-c3ccc(Br)o3)n2)c1	AHR activator 84 | AHR act confirm 88 | PXR act counter inactive
Cc1cc(C(F)(F)F)n2nc(-c3sccc3-n3cccc3)cc2n1	AHR activator 103 | AHR act confirm 113 | PXR act counter 44
C=C1c2cc3c(cc2NC(=S)N1Cc1ccccc1)OCO3	AHR activator 86.5 | AHR act confirm 64.5 | PXR act counter 144.9
NC(=O)c1c(NC(=O)c2ccncc2)sc2c1CCCC2	none
COC(=O)N/N=C/c1c[nH]c2ccccc12	none
COc1ccc(-c2[nH]c(-c3cc(OC)c4c(c3)OCO4)nc2-c2ccccc2)cc1	AHR activator 107 | AHR act confirm 54 | PXR act counter 57
Nc1c(N(CCCO)C(=O)CCCN2C(=O)c3cccc4cccc(c34)C2=O)c(=O)[nH]c(=O)n1Cc1ccccc1	none (no result: HDAC3 inhib, Fh CTSL1 inh, AHR activator, PfM18AAP inh)
O=C(CSc1nc2ncc(Br)cc2[nH]1)c1cccc([N+](=O)[O-])c1	AHR activator 92 | AHR act confirm 67 | PXR act counter 98
CC(C)C[C@@H](CN1CCCC1CN1C(=S)NC[C@@H]1Cc1ccccc1)N1C[C@H](Cc2ccccc2)N(CCc2ccccc2)C1=S (some centres undefined)	none (no result: HDAC3 inhib, Fh CTSL1 inh, GAA850 FXN act, AHR activator, PfM18AAP inh)
Nc1c(N)c2ccccc2oc1=O	none
Cc1cc(NC(=O)c2oc3ccccc3c2C)ccc1-n1cnnn1	AHR activator 98.8 | AHR act confirm 99.5 | PXR act counter 14.2
CC1CC1C(=O)N1CCN(S(=O)(=O)c2cccc(F)c2)CC1 (centres undefined)	none (no result: PfM18AAP inh)
CCOC(=O)c1sc(N/N=C/c2ccc(N(C)C)cc2)nc1C	AHR activator 129.9 | AHR act confirm 85.5 | PXR act counter 10.6
CCOc1ccccc1Nc1nnc(SCC(=O)Nc2cccc(S(=O)(=O)NC3=NCCCCC3)c2)s1	AHR activator 87 | AHR act confirm 76 | PXR act counter 127
Cn1cc(C(=O)Nc2ccc(Cl)cc2)c(C(F)(F)F)n1	AHR activator 107.4 | AHR act confirm 100.8 | PXR act counter 27.5
CCN1C(=O)[C@H]2[C@@H](c3ccc(-c4cccc(Cl)c4)c(OC)c3)N3CCC[C@@]3(C(=O)OC)[C@H]2C1=O	none (no result: Fh CTSL1 inh, PfM18AAP inh)
CCCNC(=O)c1ccc(COc2ccc(CCC)cc2OC)o1	AHR activator 80 | AHR act confirm 80 | PXR act counter 41
O=S1(=O)CC(N2CCC(Cc3ccccc3)CC2)CN1C1CCCCC1 (centres undefined)	none (no result: HDAC3 inhib, Fh CTSL1 inh, GAA850 FXN act, AHR activator, PfM18AAP inh)
Cc1ccc(-n2nc3cc(C)c(N)cc3n2)cc1	none
O=C(Nc1ccc2c(c1)OCO2)c1ccncc1	AHR activator 103 | AHR act confirm 74
Cn1c(N)c(C(=O)Nc2ccccc2F)sc1=S	AHR activator 115.0 | AHR act confirm 105.2
Cc1cc(C)n2ncc(-c3cccc(Br)c3)c2n1	AHR activator 88 | AHR act confirm 120 | PXR act counter 24
CCCCNC(=O)C(NC(=O)c1ccc2ccccc2c1)C(=O)c1ccccc1 (centres undefined)	none (no result: HDAC3 inhib, Fh CTSL1 inh, GAA850 FXN act, AHR activator, PfM18AAP inh)
COc1ccc(/C=N/Nc2nncn2N)cc1Br	AHR activator 88.4, PfM18AAP inh 28.2 | AHR act confirm inactive | PXR act counter 11.9
Nc1c(Cl)cc(-c2csc(N3CCCC3c3nc4cc(Cl)c(N5CCCCC5)cc4n3CCCO)n2)cc1Cl (centres undefined)	AHR activator 86 (no result: PfM18AAP inh) | AHR act confirm 86 | PXR act counter 197
COc1ccc(Cl)cc1Nc1nc(N)c2ccccc2n1	AHR activator 105 | AHR act confirm 115 | PXR act counter 14
O=C(COC(=O)COc1ccc(Cl)cc1)NC1CCCCCC1	none (no result: HDAC3 inhib, Fh CTSL1 inh, AHR activator, PfM18AAP inh)
CCCCC1CC2=C(C(=O)OC(C)(C)O2)C(c2ccc(Cl)cc2)O1 (centres undefined)	none (no result: HDAC3 inhib, Fh CTSL1 inh, GAA850 FXN act, AHR activator, PfM18AAP inh)
